Experimental data taken from the RNAGym collection of RNA variant scans (doi:10.1126/science.aae0568).
This sample holds only a part of the variants without activity.

B1: tRNA (parent)
chain: GUUCCGUUGGCGUAAUGGUAACGCGUCUCCCUCCUAAGGAGAAGACUGCGGGUUCGAGUCCCGUACGGAACG

Variants of: B1
Experiment: yeast fitness relative to wild type (ratio to wild type); higher = fitter; tRNA-Arg(CCU), competitive growth, 37 C, YPD
Outline: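 Variants of the tRNA-Arg(CCU) gene, chemically synthesised with a 3% per-site mutation rate at 69 sites, were placed at the native genomic locus in Saccharomyces cerevisiae. The pooled strains were competed in YPD at 37°C for 24 hours in six parallel replicates. Gene amplicons from the start population and from each end population were read by 100-nucleotide paired-end sequencing. Darwinian fitness relative to wild type came from changes in genotype frequencies; genotypes needed ≥ 100 starting reads, and estimates < 0.5 were set to 0.5.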

| Variant | yeast fitness |
| --- | --- |
| GUUCCGUUGGCGUAAUGGUAAUGCGUCUCCCUCCUAAGGAGAAGUCUGCGGGUUCGAGUCCUGUACGGAACG | 0.671 |
| GUUCCGUUGGCGUAAUGGUAAUGGGUCUCGCUCCUAAGGAGAAGACUGCGGGUUCGAGUCCCGUACGGAACG | ≤ 0.5 |
| GUUCCGUUGGCGUAAUGGUAAGGCGUCUCCCUCCUAAGGAGAAGACUCCGGGUUCGAGUCCCGUACCGAACG | ≤ 0.5 |
| GUUCCGUUGGCGUAAUGGUAAUGCGUCUCACUCCUAAGGUGAUGACUGCGGGUUCGAGUCCCGUACGGAACG | ≤ 0.5 |
| GUUCCGUUGGCGUAAUGGUAAGGCGUCUCCCUCCUAAGGAGAAGACUGCAGGUUCGAGUCCCGUACGGAACG | 0.837 |
| GUUCCGUUGGCGUAAUGGUAAGGCGUCUCCCUCCUAAGGAGAAGACAGCGGGUUCGAGUCCCGUACGGACCG | ≤ 0.5 |
| GUUCCGUUGGCGUAAUGGUAAUGCGUCUCACUCUUAACGAGAAGACUGCGGGUUCGAGUCCCGUACGGAACG | ≤ 0.5 |
| GUUCCGUUGGCGUAAUGGUAAUGUGUUUCCUUCCUAAGGAGAAGACUGCGGGUUCGAGUCCUGUACGGAACG | ≤ 0.5 |
| GUUCCGUUGGCGUAAUGGUAAUGCGUCUCCCUCCUAAGGAGUAGACUGGGGGUUCGAGUCCCGUACGGAACG | ≤ 0.5 |
| GUUCCGUUGGCGUAAUGGUAAGGCCUCUCCCUCCUAGGGAGAAGACUGCGGGUUCGAGUCCCGUACGGAACG | ≤ 0.5 |
| GUUCCGUUGGCGUAAUGGUAAGGCGUCCCCCUCCUAAGGAGAAGACAGCGGGUUCGAGUCCCGUACGGAACG | ≤ 0.5 |
| GUUCCGUUGGCGUAAUGGUAAGGCGUCUCCCUCCUAAGGAGAAGACAGCGGAUUCGAGUCCCGUACGGAACG | ≤ 0.5 |
| GUUCCGUUGGCGUAAUGGUAAGGCGUCUCCCUCCUAAGGAGAAGACUGCCGGUUCGGGUCCCGUACGGAACG | ≤ 0.5 |
| GUUCCGUUGGCGUAAUGGUAAGGCGACUGCCUCCUAAGGAGAAGACUGCGGGUUCGAGUCCCGUACGGAUCG | 0.591 |
| GUUCCGUUGGCGUAAUGGUAAGGCGUCUCCCUCCUAAGGAGAACACUGCGGGUUUGAGUCCCGUACGGAACG | 0.564 |
| GUUCCGUUGGCGUAAUGGUAAUGCGUCUCCCUCCUGAGGAGAAGACUGCGCGUUCGAGUCCCGUCCGGAACG | 0.6 |
| GUUCCGUUGGCGUAAUGGUAAUGCGUCUCCCUCCUAAGGAGAAGACUGCGGGUUCGAGUCCCGUACGGACCG | 0.859 |
| GUUCCGUUGGCGUAAUGGUAAGGCGUCUCCCUCCUAAGAAGAAGACUGCGGGUUCGAGUCCCGUACCGAACG | 0.526 |
| GUUCCGUUGGCGUAAUGGUAAGGCGUCUCCCCCCUAAGGAGAAGACUGCGGGUUCGAGUCCCGUACAGAACG | 0.564 |

| Variant | yeast fitness |
| --- | --- |
| GUUCCGUUGGCGUAAUGGUAAGCCGUACCCCUCCUAAGGAGAAGACUGCGGGUUCGAGUACCGUACGGAACG | ≤ 0.5 |
| GUUCCGUUGGCGUAAUGGUAAUGCGUCUACCUCCUAAGGAGAAGACUGCGGGUUGGAGUCCCGUUCAGAACG | 0.578 |
| GUUCCGUUGGCGUAAUGGUAAUGCGUGUCCUUCCUAAGGAGAAGACUGCGGGUUCGAGUCCCGUACGAAACG | ≤ 0.5 |
| GUUCCGUUGGCGUAAUGGUAAUGCGUUUCCCUGCUAAGGAGAACACUGCGGGUUCGAGUCCCGUACGGAACG | ≤ 0.5 |
| GUUCCGUUGGCGUAAUGGUAAGGCGUCUCCCUCCUAAGGAGAAGACUCCGGGUUCGAGUCCCGUACGGCACG | 0.589 |
| GUUCCGUUGGCGUAAUGGUAAUGCGUCUCCCUCCUCAGGAGAAGACUGCGGGUUCGAGUCCCGUACGGCACG | ≤ 0.5 |
| GUUCCGUUGGCGUAAUGGUAAGGCGUCUCCCUCCUAAGGAGAAGACGGCGGGUUCGAGUCCCGUAUGGCACG | ≤ 0.5 |
| GUUCCGUUGGCGUAAUGGUAAGGCGUCCACCUCCUAAGGAGCAGACUGCGGGUUCGAGUCCCGUACGGAACG | ≤ 0.5 |
| GUUCCGUUGGCGUAAUGGUAAUGCGUCUCCCUCCUAAGGAGUAGACUGCGCGUUCGAGUCCUGUACGGAACG | ≤ 0.5 |
| GUUCCGUUGGCGUAAUGGUAAGGCGUCUCCCUCCCAAGGAGAAGACUGCGGGUUCGCGUCCCGUACGGAACG | 0.61 |
| GUUCCGUUGGCGUAAUGGUAAUGUGUCUCCCUCCUAAGGAGAAGACUGCGCGUUCGAGUCCCGUACGGAACG | ≤ 0.5 |
| GUUCCGUUGGCGUAAUGGUAAUGCGUGGCCCUCCUAAGGAGAAGACUGCGGGUUCGAGCCCCGUACGGAACG | ≤ 0.5 |
| GUUCCGUUGGCGUAAUGGUAAUGCGUCUUCCUCCUAAGGCGAAGACUGCGGGUUCGAGUCCCGUACGGAACG | 0.667 |
| GUUCCGUUGGCGUAAUGGUAAUGCGUCUCCCUCCUAAGGAGCAGACUGCGGGUUCGCGUCCCGUACGGAACG | ≤ 0.5 |
| GUUCCGUUGGCGUAAUGGUAAGGCGUCUCCCUCCUAAGGAGAAGACUGCGGGUUCGAGUCCCGUACGAAACG | 0.813 |
| GUUCCGUUGGCGUAAUGGUAAUGCGUCUCCCUCCUAAGGGGAUGAGUGGGGGUUCGAGUCCCGUACGGAGCG | ≤ 0.5 |
| GUUCCGUUGGCGUAAUGGUAAGGCGUCUCCCUCCUAAGGAAACGACUGCGCGUUCGAGUCCCGUAUUGAACG | ≤ 0.5 |
| GUUCCGUUGGCGUAAUGGUAAGGCGUCUCCCACCUAAGGAGAAGACUGCGGGUUCGAGUCCCGUACGGAACG | 0.71 |
